Assay results as given in ChEMBL document CHEMBL4261527, “Benzylsulfanyl benzo-heterocycle amides and hydrazones as new agents against drug-susceptible and resistant Mycobacterium tuberculosis” (Medchemcomm, 2017).
In brackets after ≈: the same amount, converted by molar mass. Activity calls are given as the source filed them. The calls are words filed in the database; no cut-off is given here.

Tests used:
[1] = system: Mycobacterium tuberculosis; assay: Antitubercular activity against Mycobacterium tuberculosis H37Ra harboring pTYOK infected in Balb/c mouse assessed as bacterial growth inhibition at 3.1 mg/kg qd measured at 2 days interval for 6 days by luminometric method; assay type: functional, organism-based
Procedure, shortened: (§1)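 Mice infected with marker-free autoluminescent Mtb H37Ra and dosed once daily for 6 consecutive days; vehicle CMC-Na. Read-out is the luminescence ratio RLU on day n over RLU on day 0, plotted against days after the first treatment.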

[2] = system: Mycobacterium tuberculosis; assay: Antimycobacterial activity against ethambutol-resistant Mycobacterium tuberculosis ATCC 35837 by resazurin dye based fluorimetric method; assay type: functional
[3] = system: Mycobacterium tuberculosis; assay: Antimycobacterial activity against rifampicin-resistant Mycobacterium tuberculosis H37Rv by resazurin dye based fluorimetric method; assay type: functional
[4] = system: Mycobacterium tuberculosis; assay: Antimycobacterial activity against kanamycin-resistant Mycobacterium tuberculosis ATCC 35827 by resazurin dye based fluorimetric method; assay type: functional
[5] = system: Mycobacterium tuberculosis; assay: Antimycobacterial activity against multidrug-resistant Mycobacterium tuberculosis clinical isolate; assay type: functional
Procedure, shortened: (§2)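 Clinical isolates coded 960 (drug-susceptible), 330 (MDR) and 431 (XDR); MIC reported in μM.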

[6] = system: Mycobacterium tuberculosis; assay: Potency index, ratio of isoniazid MIC to test compound MIC for extensively drug-resistant Mycobacterium tuberculosis clinical isolate; assay type: functional
[7] = system: Mycobacterium tuberculosis; assay: Antimycobacterial activity against streptomycin-resistant Mycobacterium tuberculosis ATCC 35820 by resazurin dye based fluorimetric method; assay type: functional
[8] = system: Mycobacterium tuberculosis; assay: Potency index, ratio of ftivazide MIC to test compound MIC for extensively drug-resistant Mycobacterium tuberculosis clinical isolate; assay type: functional
[9] = system: Mycobacterium tuberculosis; assay: Antimycobacterial activity against ethionamide-resistant Mycobacterium tuberculosis ATCC 35830 by resazurin dye based fluorimetric method; assay type: functional
[10] = system: Mycobacterium tuberculosis; assay: Antimycobacterial activity against extensively drug-resistant Mycobacterium tuberculosis clinical isolate; assay type: functional; procedure, shortened: as §2
[11] = system: Mycobacterium tuberculosis; assay: Antitubercular activity against Mycobacterium tuberculosis H37Ra harboring pTYOK infected in Balb/c mouse assessed as bacterial growth inhibition at 10 mg/kg qd measured at 2 days interval for 6 days by luminometric method; assay type: functional, organism-based; procedure, shortened: as §1

Compound | growth inhibition (GI) [1] | MIC [2] [mg/L] | MIC [3] [mg/L] | MIC [4] [mg/L] | MIC [5] [µM] | Ratio [6] | MIC [7] [mg/L] | Ratio [8] | MIC [9] [mg/L] | MIC [10] [µM] | growth inhibition (GI) [11]
O=C(N/N=C/c1ccc(CSc2nc3ccccc3o2)cc1)c1ccncc1 | Active | 0.156 (≈ 0.402 µM) | 0.312 (≈ 0.803 µM) | 0.156 (≈ 0.402 µM) | 6.4 (≈ 2.49 µg/mL) | 20 | 0.156 (≈ 0.402 µM) | 10 | 1.25 (≈ 3.22 µM) | 3.2 (≈ 1.24 µg/mL) | 
COc1cc(/C=N/NC(=O)c2ccncc2)ccc1O [FTIVAZIDE] |  | 0.312 (≈ 1.15 µM) | 0.312 (≈ 1.15 µM) | 0.156 (≈ 0.575 µM) | 16 (≈ 4.34 µg/mL) |  | 0.312 (≈ 1.15 µM) |  | 1.25 (≈ 4.61 µM) | 32 (≈ 8.68 µg/mL) | 
CO[C@H]1/C=C/O[C@@]2(C)Oc3c(C)c(O)c4c(O)c(c(/C=N/N5CCN(C)CC5)c(O)c4c3C2=O)NC(=O)/C(C)=C\C=C\[C@H](C)[C@H](O)[C@@H](C)[C@@H](O)[C@@H](C)[C@H](OC(C)=O)[C@@H]1C [RIFAMPIN] |  |  |  |  | > 19 |  |  |  |  | > 19 | Active
O=C(N/N=C/c1ccc(CSc2nc3ccccc3s2)cc1)c1ccncc1 |  | 0.312 (≈ 0.771 µM) | 0.625 (≈ 1.55 µM) | 0.312 (≈ 0.771 µM) | 6.4 (≈ 2.59 µg/mL) |  | 0.312 (≈ 0.771 µM) |  | 1.25 (≈ 3.09 µM) | > 12.8 | 
O=C(N/N=C/c1ccc(CSc2nc3ccccc3[nH]2)cc1)c1ccncc1 |  | 0.156 (≈ 0.403 µM) | 0.312 (≈ 0.805 µM) | 0.156 (≈ 0.403 µM) | 6.4 (≈ 2.48 µg/mL) |  | 0.156 (≈ 0.403 µM) |  | 1.25 (≈ 3.23 µM) | > 12.8 | 
O=C(NCc1ccc(CSc2nc3ccccc3o2)cc1)c1ccncc1 |  |  |  |  | 2 (≈ 0.751 µg/mL) |  |  |  |  | 16 (≈ 6.01 µg/mL) | 
NNC(=O)c1ccncc1 [ISONIAZID] |  |  |  |  | 8 (≈ 1.1 µg/mL) |  |  |  |  | 64 (≈ 8.78 µg/mL) | 
